# Reference: ChEMBL document CHEMBL4831507, “Development of FABP4/5 inhibitors with potential therapeutic effect on type 2 Diabetes Mellitus” (Eur J Med Chem, 2021)
# pIC50, pKd: −log10 of the molar value. Calls of active or inactive are those of the source. No cut-off for these calls is given here.
# What was measured:
# [1] = biological target: T1, Fatty acid-binding protein 5 (Homo sapiens, UniProt Q01469); assay: Displacement of 1,8-ANS from FABP5 (unknown origin) incubated for 3 mins by fluorescence based analysis
# [2] = biological target: T2, Fatty acid-binding protein, adipocyte (Homo sapiens, UniProt P15090); assay: Displacement of 1,8-ANS from FABP4 (unknown origin) incubated for 3 mins by fluorescence based analysis
# How it was run: (§1)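 1,8-ANS displacement using purified recombinant FABP3, FABP4 or FABP5. Compound incubated with protein and 1,8-ANS in phosphate buffer for 3 min at room temperature. Fluorescence read at ex 370/em 470 nm. IC50 by nonlinear regression, mean ± SD of three independent experiments.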
# Target sequence in this assay (P15090 whole entry): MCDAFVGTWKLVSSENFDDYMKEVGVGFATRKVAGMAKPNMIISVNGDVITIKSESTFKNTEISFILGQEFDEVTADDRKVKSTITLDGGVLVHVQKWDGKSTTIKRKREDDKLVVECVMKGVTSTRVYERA
# Homo sapiens [3] = species on record: Homo sapiens; assay: Selectivity ratio of IC50 for FABP3 (unknown origin) to IC50 for FABP4 (unknown origin); how it was run: as §1
# Homo sapiens [4] = species on record: Homo sapiens; assay: Selectivity ratio of IC50 for FABP3 (unknown origin) to IC50 for FABP5 (unknown origin); how it was run: as §1
# [5] = biological target: Fatty acid-binding protein, heart (Homo sapiens, UniProt P05413); assay: Displacement of 1,8-ANS from FABP3 (unknown origin) incubated for 3 mins by fluorescence based analysis; how it was run: as §1
# [6] = biological target: T2, Fatty acid-binding protein, adipocyte; assay: Displacement of 1,8-ANS from FABP4 (unknown origin) at 25 uM incubated for 3 mins by fluorescence based analysis relative to control
# How it was run: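 Single-concentration percent inhibition in the 1,8-ANS displacement assay with FABP4. Compound incubated with protein and probe in phosphate buffer for 3 min at room temperature; fluorescence read at ex 370/em 470 nm.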
# Target sequence in this assay (P15090 2-132 limits assumed): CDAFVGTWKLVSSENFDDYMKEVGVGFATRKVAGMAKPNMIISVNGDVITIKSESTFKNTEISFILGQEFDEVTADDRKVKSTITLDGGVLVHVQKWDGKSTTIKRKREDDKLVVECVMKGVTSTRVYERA
# 3T3-L1 [7] = assay: Cytotoxicity against mouse 3T3-L1 cells assessed as reduction in cell viability at 100 uM incubated for 24 hrs by CCK8 assay; type: cell-based; details: 3t3-l1, 24 h
# [8] = AUC in ICR mouse at 1 mg/kg, iv measured for 24 hrs by LC-MS/MS analysis; type: ADME, organism-based; set-up: dose 1 mg/kg, time 24 hrs; details: in vivo
# How it was run: (§2)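 Male ICR mice, 20-25 g, three per group. Oral dose 3 mg/kg in PBS with 5% DMSO and 0.5% HPMC; iv dose 1 mg/kg in DMSO/EtOH/PEG300/NaCl (5/5/40/50). Blood sampled at 0.25, 0.5, 1, 2, 4, 8 and 24 h. Plasma drug measured by LC-MS/MS. Mean ± SEM, n = 3.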
# THP-1 [9] = assay: Cytotoxicity against human THP-1 cells assessed as reduction in cell viability at 50 uM incubated for 24 hrs by CCK8 assay; type: cell-based; details: thp-1, 24 h
# Mus musculus [10] = assay: Improvement in lipid homeostasis in C57BL/KsJ-db/db mouse assessed as effect on triglyceride level in serum at 50 mg/kg, po administered for 8 weeks; type: functional, organism-based
# How it was run: (§3)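 Male db/db mice, 6 weeks old, 10 per group, dosed 50 mg/kg by gavage daily for 8 weeks; vehicle 0.5% CMC-Na. Lean littermates received vehicle. Body weight recorded twice weekly; 6-h fasting tail glucose by glucometer weekly. OGTT on day 45: overnight fast, glucose 0.5 g/kg by gavage. ITT on day 51: 6-h fast, insulin 0.85 IU/kg ip. Glucose AUC calculated. Final serum taken after 6-h fast; HDL-C, LDL-C, TG, TCH and FABP4 measured by kits. Liver Akt and p-Akt(Ser473) by western blot.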
# THP-1 [11] = assay: Antiinflammatory activity against LPS-induced human THP-1 cells assessed as inhibition of MCP-1 gene expression at 25 uM incubated for 18 hrs followed by LPS-stimulation and measured after 6 hrs by qRT-PCR analysis; type: functional, cell-based; details: time 24.0 hrs
# How it was run: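 THP-1 cells (1 per 48-well, 3*10⁵) differentiated with 100 nM PMA for 24 h, then washed with PBS. Compound at […] or 0.1% DMSO for 18 h, then 100 ng/ml LPS for 6 h. RNA extracted with TRIzol. MCP-1 mRNA by RT-qPCR, 2^-ΔΔCT method.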
# 3T3-L1 [12] = assay: Inhibition of FABP4 secretion in mouse 3T3-L1 cells assessed as reduction in FABP4 level in conditioned medium at 50 uM incubated for 24 hrs by immunoblotting analysis; type: functional, cell-based
# How it was run: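 Mature 3T3-L1 adipocytes starved for 6 h in DMEM with 0.5% BSA, then treated with compound at […] for 24 h. Conditioned medium ultrafiltered; lysate and medium protein measured by BCA. FABP4 immunoblotted with GAPDH, ECL detection, densitometry. Three independent experiments.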
# Mus musculus [13] = assay: Reduction in FABP4 level in serum of C57BL/KsJ-db/db mouse at 50 mg/kg, po administered for 8 weeks; type: functional, organism-based; how it was run: as §3
# Mus musculus [14] = assay: Antidiabetic activity in C57BL/KsJ-db/db mouse assessed as reduction in fasting blood glucose level at 50 mg/kg, po administered for 7 weeks; type: functional; details: 1176 h; how it was run: as §3
# Mus musculus [15] = assay: Antidiabetic activity in C57BL/KsJ-db/db mouse assessed as improvement in insulin resistance at 50 mg/kg, po administered for 51 days by insulin tolerance test; type: functional, organism-based; details: time 51.0 day; how it was run: as §3
# [16] = Metabolic stability in mouse liver microsomes assessed as half life at 0.1 uM preincubated for 10 mins followed by NADPH addition and measured for 60 mins by LC-MS/MS analysis; type: ADME, Microsome; details: time 70 min
# How it was run: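 Mouse liver microsomes 0.33 mg/mL in 0.1 M Tris pH 7.4 with 5 mM MgCl₂, 0.01% DMSO and 0.005% BSA. Compound final […]. Preincubated 10 min at 37 °C; reaction started with 1 mM NADPH. Samples at 0, 7, 17, 30 and 60 min quenched with cold methanol, then analysed by LC-MS/MS.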
# [17] = biological target: T2, Fatty acid-binding protein, adipocyte; assay: Binding affinity to FABP4 (unknown origin) by microscale thermophoresis analysis
# Target sequence in this assay (P15090 whole entry): as the sequence (P15090 whole entry) above
# [18] = Toxicity in C57BL/KsJ-db/db mouse assessed as effect on body weight at 50 mg/kg, po administered for 8 weeks; type: organism-based; details: in vivo, 1344 h; how it was run: as §3
# 3T3-L1 [19] = assay: Anti-lipolytic activity in mouse 3T3-L1 cells assessed as inhibition of forskolin-stimulated glycerol release at 80 uM preincubated for 24 hrs followed by forskolin stimulation for 1 hr; type: functional, cell-based; details: time 25.0 hrs
# [20] = Half life in ICR mouse at 3 mg/kg, po measured for 24 hrs by LC-MS/MS analysis; type: ADME, organism-based; details: in vivo; how it was run: as §2
# [21] = Clearance in ICR mouse at 3 mg/kg, po and 1 mg/kg, iv measured for 24 hrs by LC-MS/MS analysis; type: ADME, organism-based; details: in vivo; how it was run: as §2
# [22] = Cmax in ICR mouse at 3 mg/kg, po and 1 mg/kg, iv measured for 24 hrs by LC-MS/MS analysis; type: ADME, organism-based; set-up: time 24 hrs, dose 3 mg/kg; details: in vivo; how it was run: as §2
# Mus musculus [23] = assay: Antidiabetic activity in C57BL/KsJ-db/db mouse assessed as improvement in glucose metabolism at 50 mg/kg, po administered for 45 days by oral glucose tolerance test; type: functional, organism-based; details: time 45.0 day; how it was run: as §3
# [24] = AUC in ICR mouse at 3 mg/kg, po measured for 24 hrs by LC-MS/MS analysis; type: ADME, organism-based; set-up: dose 3 mg/kg, time 24 hrs; details: in vivo; how it was run: as §2
# Mus musculus [25] = assay: Improvement in lipid homeostasis in C57BL/KsJ-db/db mouse assessed as effect on total cholesterol level in serum at 50 mg/kg, po administered for 8 weeks; type: functional, organism-based; how it was run: as §3
# [26] = biological target: T1, Fatty acid-binding protein 5; assay: Binding affinity to FABP5 (unknown origin) by microscale thermophoresis analysis
# [27] = Oral bioavailability in ICR mouse at 3 mg/kg measured for 24 hrs by LC-MS/MS analysis; type: ADME, organism-based; details: in vivo; how it was run: as §2
# [28] = Half life in ICR mouse at 1 mg/kg, iv measured for 24 hrs by LC-MS/MS analysis; type: ADME, organism-based; details: in vivo; how it was run: as §2
# Mus musculus [29] = assay: Improvement in lipid homeostasis in C57BL/KsJ-db/db mouse assessed as increase in high density cholesterol level in serum at 50 mg/kg, po administered for 8 weeks; type: functional, organism-based; how it was run: as §3
# Mus musculus [30] = assay: In vivo activation of […] signaling in C57BL/KsJ-db/db mouse assessed as increase in Akt phosphorylation at Ser473 in liver at 50 mg/kg, po administered for 8 weeks by western blot analysis; type: functional, organism-based; how it was run: as §3
# Mus musculus [31] = assay: Improvement in lipid homeostasis in C57BL/KsJ-db/db mouse assessed as reduction in low density cholesterol level in serum at 50 mg/kg, po administered for 8 weeks; type: functional, organism-based; how it was run: as §3
# T1 sequence (Q01469 whole entry): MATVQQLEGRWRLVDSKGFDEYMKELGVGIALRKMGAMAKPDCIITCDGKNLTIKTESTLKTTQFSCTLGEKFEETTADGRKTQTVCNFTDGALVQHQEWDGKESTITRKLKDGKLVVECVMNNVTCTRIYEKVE
# Fatty acid-binding protein, heart, sequence (P05413 whole entry): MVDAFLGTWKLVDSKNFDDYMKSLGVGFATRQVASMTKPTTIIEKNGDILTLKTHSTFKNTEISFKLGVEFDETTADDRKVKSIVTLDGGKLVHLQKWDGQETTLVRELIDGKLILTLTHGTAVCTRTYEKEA
SMILES,pIC50 [1],pIC50 [2],Ratio IC50 (Homo sapiens [3]),Ratio IC50 (Homo sapiens [4]),pIC50 [5],inhibition [6] [%],Activity (3T3-L1 [7]),AUC at 24 h [8] [ng·h/mL],Activity (THP-1 [9]),Activity (Mus musculus [10]),Activity (THP-1 [11]),inhibition (3T3-L1 [12]),inhibition (Mus musculus [13]),inhibition in vivo at 50 mg/kg (Mus musculus [14]) [%],Activity (Mus musculus [15]),half-life at 0.1 µM [16] [h],pKd [17],Activity [18],Activity (3T3-L1 [19]),half-life [20] [h],other results
O=C(O)c1cc(NS(=O)(=O)c2ccc(-c3ccc(F)c(Cl)c3)c3ccccc23)ccc1F,5.20,5.11,13.1,16.3,3.99,78,Non-Toxic,,,,,,,,,,,,,,
COc1c(-c2ccc(F)cc2C)cc(S(=O)(=O)Nc2ccc(F)c(CC(=O)O)c2)c2ccccc12,5.24,5.42,22.3,14.7,4.07,94,Non-Toxic,1940,Non-Toxic,inactive,Active,Active,Active,28.1,Active,1.47,5.50,Non-Toxic,Active,6.04,clearance [21]: 8.56 mL/min/kg; Cmax [22]: 478 ng/mL; Activity (Mus musculus [23]): Active; AUC at 24 h [24]: 1740 ng·h/mL; Activity (Mus musculus [25]): inactive; pKd [26]: 4.85; bioavailability [27]: 29.9%; half-life [28]: 1.78 h; Activity (Mus musculus [29]): Active; Activity (Mus musculus [30]): Active
Cc1c(Cl)cccc1OCc1[nH]c2nc(-c3ccccc3)nn2c(=O)c1C,,5.20,0.31,0.08,5.71,97,,,,,,,,,,,,,,,
O=C(O)c1cc(NS(=O)(=O)c2ccc(-c3ccc(F)cc3Cl)c3ccccc23)ccc1F,,5.33,,,3.98,86,Non-Toxic,1980,Non-Toxic,inactive,Active,Active,Active,32.4,Active,1.52,4.96,Non-Toxic,Active,1.36,Activity (Mus musculus [31]): Active; clearance [21]: 8.73 mL/min/kg; Cmax [22]: 782 ng/mL; Activity (Mus musculus [23]): Active; AUC at 24 h [24]: 1090 ng·h/mL; Activity (Mus musculus [25]): inactive; bioavailability [27]: 18.4%; half-life [28]: 2.88 h; Activity (Mus musculus [29]): Active; Activity (Mus musculus [30]): Active
